# Results reported in ChEMBL document CHEMBL1127418, “Novel antiproliferative agents derived from lavendustin A” (J Med Chem, 1994).
# What was measured:
# [1] = test system: HaCaT; assay: Inhibitory activity of HaCaT keratinocyte cell line; type: functional, cell-based; details: Homo sapiens
# Summary of the method: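 HaCaT keratinocytes kept in DMEM with 5% FCS, trypsinized and seeded at 4000 cells/0.2 mL/well. After 24 h, medium was replaced with fresh medium holding graded compound concentrations. Proliferation was read after 3–4 days by sulforhodamine B colorimetry. IC50 values are the average of at least two independent measurements.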
# [2] = molecular target: Epidermal growth factor receptor (Homo sapiens, UniProt P00533); assay: Inhibition of EGF-R Tyrosine kinase (TK)
# [3] = test system: B16; assay: Inhibition of B16F1 cell proliferation; details: Mus musculus
# [4] = test system: MDA-MB-231; assay: cells; details: Homo sapiens
# [5] = test system: K562; assay: Inhibition of K562 cell proliferation; details: Homo sapiens
# [6] = test system: MCF7; assay: Inhibition of MCF-7 cell proliferation; details: Homo sapiens
# [7] = test system: SCL-1; assay: Inhibition of SCL-1 cell proliferation; details: Homo sapiens
# [8] = test system: KB; assay: Inhibition of KB cell proliferation; details: Homo sapiens
# [9] = test system: SK-BR-3; assay: Inhibition of SK-BR-3 cell proliferation; type: functional, cell-based; details: Homo sapiens
# Summary of the method: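 Tumour cells grown at 37 °C without antibiotics. Harvested at exponential growth (suspension lines) or 60–90% confluence (adherent lines, trypsinized), then seeded at 1000–5000 cells/well. Cultured 3–4 days with graded compound concentrations. Proliferation read by sulforhodamine B for adherent cells or MTT for suspension cells. IC50 derived from the concentration series.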
# [10] = test system: MDA-MB-468; assay: Inhibition of MDA-MB-468 cell proliferation; type: functional, cell-based; details: Homo sapiens
# [11] = test system: A-431; assay: Inhibition of A431 cell proliferation; details: Homo sapiens
# [12] = test system: LoVo; assay: Inhibition of LOVO cell proliferation; type: functional, cell-based; details: Homo sapiens
# [13] = test system: L1210; assay: (§1) Inhibition of L1210 cell proliferation; details: Mus musculus
# [14] = test system: U-937; assay: Inhibition of U937 cell proliferation; type: functional, cell-based; details: Homo sapiens
# [15] = test system: P388; assay: Inhibition of P388 cell proliferation; details: Mus musculus
# [16] = test system: HeLa; assay: Inhibition of HeLa cell proliferation; details: Homo sapiens
# [17] = test system: L1210; assay: as §1; type: functional, cell-based; details: Mus musculus
# Epidermal growth factor receptor, sequence (P00533 whole entry): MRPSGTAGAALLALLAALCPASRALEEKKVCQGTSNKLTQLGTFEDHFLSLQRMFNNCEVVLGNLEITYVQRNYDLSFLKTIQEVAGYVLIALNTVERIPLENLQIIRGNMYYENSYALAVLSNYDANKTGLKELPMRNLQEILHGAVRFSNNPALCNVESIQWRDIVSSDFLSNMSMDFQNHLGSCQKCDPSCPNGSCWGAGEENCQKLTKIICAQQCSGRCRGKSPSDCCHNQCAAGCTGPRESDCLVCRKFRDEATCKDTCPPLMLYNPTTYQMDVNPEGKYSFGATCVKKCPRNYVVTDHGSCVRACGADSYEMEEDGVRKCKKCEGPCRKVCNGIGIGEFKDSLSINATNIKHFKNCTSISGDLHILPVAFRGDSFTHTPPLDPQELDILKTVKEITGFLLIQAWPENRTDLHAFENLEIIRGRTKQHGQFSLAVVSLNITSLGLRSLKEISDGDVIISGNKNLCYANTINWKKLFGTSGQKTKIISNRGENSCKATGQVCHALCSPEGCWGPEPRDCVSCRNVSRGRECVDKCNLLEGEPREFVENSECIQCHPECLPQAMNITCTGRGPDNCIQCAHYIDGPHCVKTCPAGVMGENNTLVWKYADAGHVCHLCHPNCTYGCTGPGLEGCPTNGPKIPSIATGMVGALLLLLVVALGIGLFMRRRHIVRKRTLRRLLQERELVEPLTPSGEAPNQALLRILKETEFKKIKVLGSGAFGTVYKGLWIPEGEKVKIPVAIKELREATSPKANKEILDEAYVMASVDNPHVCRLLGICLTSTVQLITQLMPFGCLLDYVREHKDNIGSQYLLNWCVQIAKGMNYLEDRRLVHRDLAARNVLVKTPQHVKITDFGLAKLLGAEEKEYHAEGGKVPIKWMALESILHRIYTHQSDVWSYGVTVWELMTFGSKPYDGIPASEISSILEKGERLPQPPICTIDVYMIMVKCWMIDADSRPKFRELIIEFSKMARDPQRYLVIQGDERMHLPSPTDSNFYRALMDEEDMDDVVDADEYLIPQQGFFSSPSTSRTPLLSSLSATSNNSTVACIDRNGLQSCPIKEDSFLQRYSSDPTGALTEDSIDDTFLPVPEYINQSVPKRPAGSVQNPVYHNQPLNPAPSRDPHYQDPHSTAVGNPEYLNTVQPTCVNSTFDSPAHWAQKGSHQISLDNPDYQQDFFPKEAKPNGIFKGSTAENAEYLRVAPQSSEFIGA
structure (smiles),measurement,setting,value
O=C(O)c1cc(CCc2cc(O)ccc2O)ccc1O,IC50,[1],> 100000 nM
same,IC50,[2],3300 nM
COC(=O)c1cc(CCc2cc(OC)ccc2OC)ccc1O,IC50,[3],269 nM
same,IC50,[4],428 nM
same,IC50,[5],218 nM
same,IC50,[6],19 nM
same,IC50,[1],40 nM
same,IC50,[7],383 nM
same,IC50,[8],192 nM
same,IC50,[9],31 nM
same,IC50,[2],> 100000 nM
same,IC50,[10],46.5 nM
same,IC50,[11],213 nM
same,IC50,[12],185 nM
same,IC50,[13],415 nM
same,IC50,[14],320 nM
same,IC50,[15],338 nM
same,IC50,[16],470 nM
COC(=O)c1cc(/C=C/c2cc(OC)ccc2OC)ccc1O,IC50,[1],5600 nM
COc1ccc(OC)c(CCc2ccc(O)c(C(=O)O)c2)c1,IC50,[1],4800 nM
COC(=O)c1cc(NCc2cc(O)ccc2O)ccc1O,IC50,[1],29000 nM
same,IC50,[2],24400 nM
COC(=O)c1cc(CCc2cc(O)ccc2O)ccc1O,IC50,[1],18000 nM
COC(=O)c1cc(COc2cc(OC)ccc2OC)ccc1O,IC50,[1],14000 nM
COC(=O)c1cc(/C=C\c2cc(OC)ccc2OC)ccc1O,IC50,[1],3900 nM
COC(=O)c1cc(NCc2cc(OC)ccc2OC)ccc1O,IC50,[1],1500 nM
COc1ccc(OC)c(CNc2ccc(O)c(C(=O)O)c2)c1,IC50,[1],92000 nM
same,IC50,[2],> 100000 nM
COC(=O)c1cc(CNc2cc(OC)ccc2OC)ccc1O,IC50,[1],72000 nM
COc1cc2c(c(OC)c1OC)-c1ccc(OC)c(=O)cc1[C@@H](NC(C)=O)CC2 [COLCHICINE],IC50,[4],20.5 nM
same,IC50,[5],14.1 nM
same,IC50,[6],15.3 nM
same,IC50,[8],5.6 nM
same,IC50,[9],5 nM
same,IC50,[17],14.7 nM
same,IC50,[10],6.9 nM
same,IC50,[11],14 nM
same,IC50,[12],6 nM
same,IC50,[14],5.2 nM
same,IC50,[15],9.5 nM
same,IC50,[16],18 nM
O=C(O)c1cc(N(Cc2ccccc2O)Cc2cc(O)ccc2O)ccc1O [LAVENDUSTIN A],IC50,[1],> 100000 nM
same,IC50,[2],4100 nM
O=C(O)c1cc(NCc2cc(O)ccc2O)ccc1O [LAVENDUSTIN C],IC50,[1],≥ 100000 nM
